# In publication PMC11100557 (Science Advances, 2024):
# How the values were obtained:
# [1] = biological target: KIN10 mutant 3 (Arabidopsis thaliana, UniProt Q38997, K63A/K69A/L73A/R65A/R66A); assay: MST binding of ATP to KIN10 mutant 3; conditions: fig. S5
# Method in brief: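 KIN10 kinase-domain mutant 3 (K63A-R65A-R66A-K69A-L73A), N-His6, expressed in E. coli BL21(DE3), Ni-NTA purified. Protein labeled with NT647 via NHS coupling to lysines (30 min on ice), free dye removed by size exclusion into MST buffer (50 mM phosphate pH 7.4, 150 mM NaCl, MgCl2, 1 mM DTT, 0.05% Tween 20).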
# [2] = biological target: KIN10 mutant 2 (R52A-R53A-K54A-K56A) (Arabidopsis thaliana, UniProt Q38997, K54A/K56A/R52A/R53A); assay: MST binding of T6P to KIN10 mutant 2
# Method in brief: (§1)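 Alanine-substituted KIN10 kinase domain was made by overlap PCR and cloned into pET28a. It was expressed with an N-terminal His6 tag in E. coli BL21(DE3) and Ni-NTA purified. Protein was NT647-NHS labelled and desalted into phosphate buffer pH 7.4 with NaCl, DTT and Tween 20. 100 nM labelled protein was mixed with a T6P serial dilution, and MST was read at 25°C (40% MST, 80% LED power).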
# [3] = tested on: GRIK1-KIN10; conditions: MST; ref Zhai et al. ([9]); cited from earlier work
# [4] = biological target: KIN10 K63A (Arabidopsis thaliana, UniProt Q38997, K63A); assay: MST binding of T6P to KIN10 K63A
# Method in brief: (§2)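 N-terminal His6-tagged recombinant KIN10 was expressed in E. coli BL21(DE3), Ni-NTA purified, and NT647-labelled on lysines via NHS coupling. Free dye was removed by size exclusion into MST buffer (50 mM phosphate pH 7.4, 150 mM NaCl, 1 mM DTT, 0.05% Tween 20). 100 nM labelled protein was titrated with serially diluted T6P. Microscale thermophoresis was run at 25°C, 40% MST power and 80% LED power.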
# [5] = biological target: T1, KIN10 mutant 3 (K63A-R65A-R66A-K69A-L73A) (Arabidopsis thaliana, UniProt Q38997, K63A/K69A/L73A/R65A/R66A); assay: MST binding of T6P to KIN10 mutant 3
# [6] = biological target: KIN10 mutant 1 (Arabidopsis thaliana, UniProt Q38997, K34A/R23A/R32A); assay: KIN10 kinase activity assay with SPS peptide, mutant 1; assay type: biochemical; conditions: 1 mM T6P, 200 ng KIN10 mutant 1 and 200 ng GRIK1
# [7] = biological target: T2, WT KIN10 (Arabidopsis thaliana, UniProt Q38997); assay: MST binding of T6P to WT KIN10 kinase domain
# [8] = biological target: plant α-catalytic subunit of SnRK1 (Arabidopsis thaliana, UniProt Q38997); assay: Inhibition of the SnRK1 α-catalytic subunit by sugar phosphates; assay type: biochemical; conditions: table S4
# [9] = biological target: T2, WT KIN10; assay: KIN10 kinase activity assay with SPS peptide, WT KIN10; assay type: biochemical
# [10] = biological target: KIN10 K63A-R66A-R141A (Arabidopsis thaliana, UniProt Q38997, K63A/R141A/R66A); assay: biochemical; assay type: binding
# [11] = biological target: KIN10 mutant 2 (Arabidopsis thaliana, UniProt Q38997, K54A/K56A/R52A/R53A); assay: KIN10 kinase activity assay with SPS peptide, mutant 2; assay type: biochemical; conditions: 1 mM T6P, 200 ng KIN10 mutant 2 and 200 ng GRIK1
# [12] = biological target: KIN10 R141A (Arabidopsis thaliana, UniProt Q38997, R141A); assay: MST binding of T6P to KIN10 R141A
# Method in brief: as §2
# [13] = biological target: KIN10 mutant 1 (R23A-R32A-K34A) (Arabidopsis thaliana, UniProt Q38997, K34A/R23A/R32A); assay: MST binding of T6P to KIN10 mutant 1
# Method in brief: as §1
# [14] = biological target: T1, KIN10 mutant 3 (K63A-R65A-R66A-K69A-L73A); assay: KIN10 kinase activity assay with SPS peptide, mutant 3; assay type: biochemical; conditions: 1 mM T6P, 50 nM KIN10 mutant 3 plus 50 nM GRIK1
# [15] = biological target: KIN10 R66A (Arabidopsis thaliana, UniProt Q38997, R66A); assay: MST binding of T6P to KIN10 R66A
# Method in brief: as §2
# T1 sequence (Q38997 19-271 K63A/R65A/R66A/K69A/L73A limits assumed): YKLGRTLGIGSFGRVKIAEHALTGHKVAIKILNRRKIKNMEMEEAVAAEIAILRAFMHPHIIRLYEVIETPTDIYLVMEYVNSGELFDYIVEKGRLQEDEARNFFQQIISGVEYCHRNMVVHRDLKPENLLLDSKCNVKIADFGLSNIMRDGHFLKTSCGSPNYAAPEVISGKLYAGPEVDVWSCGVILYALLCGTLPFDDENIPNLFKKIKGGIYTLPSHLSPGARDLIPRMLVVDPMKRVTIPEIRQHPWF
# Chain of KIN10 K63A-R66A-R141A (Q38997 19-271 K63A/R66A/R141A limits assumed): as the sequence (Q38997 19-271 K63A/R65A/R66A/K69A/L73A limits assumed) above, with A47R, A51K, A55L, R123A counted along it
# T2 sequence (Q38997 19-271 limits assumed): as the sequence (Q38997 19-271 K63A/R65A/R66A/K69A/L73A limits assumed) above, with A45K, A47R, A48R, A51K, A55L counted along it
# Chain of KIN10 K63A (Q38997 19-271 K63A limits assumed): as the sequence (Q38997 19-271 K63A/R65A/R66A/K69A/L73A limits assumed) above, with A47R, A48R, A51K, A55L counted along it
# Chain of KIN10 mutant 1 (R23A-R32A-K34A) (Q38997 19-271 R23A/R32A/K34A limits assumed): as the sequence (Q38997 19-271 K63A/R65A/R66A/K69A/L73A limits assumed) above, with R5A, R14A, K16A, A45K, A47R, A48R, A51K, A55L counted along it
# Chain of KIN10 mutant 2 (R52A-R53A-K54A-K56A) (Q38997 19-271 R52A/R53A/K54A/K56A limits assumed): as the sequence (Q38997 19-271 K63A/R65A/R66A/K69A/L73A limits assumed) above, with R34A, R35A, K36A, K38A, A45K, A47R, A48R, A51K, A55L counted along it
# Chain of KIN10 R66A (Q38997 19-271 R66A limits assumed): as the sequence (Q38997 19-271 K63A/R65A/R66A/K69A/L73A limits assumed) above, with A45K, A47R, A51K, A55L counted along it
# Chain of KIN10 mutant 1 (Q38997 19-271 R23A/R32A/K34A limits assumed): as the sequence (Q38997 19-271 K63A/R65A/R66A/K69A/L73A limits assumed) above, with R5A, R14A, K16A, A45K, A47R, A48R, A51K, A55L counted along it
# Chain of KIN10 mutant 2 (Q38997 19-271 R52A/R53A/K54A/K56A limits assumed): as the sequence (Q38997 19-271 K63A/R65A/R66A/K69A/L73A limits assumed) above, with R34A, R35A, K36A, K38A, A45K, A47R, A48R, A51K, A55L counted along it
# Chain of KIN10 mutant 3 (Q38997 19-271 K63A/R65A/R66A/K69A/L73A limits assumed): as the sequence (Q38997 19-271 K63A/R65A/R66A/K69A/L73A limits assumed) above
# Chain of KIN10 R141A (Q38997 19-271 R141A limits assumed): as the sequence (Q38997 19-271 K63A/R65A/R66A/K69A/L73A limits assumed) above, with A45K, A47R, A48R, A51K, A55L, R123A counted along it
# Chain of plant α-catalytic subunit of SnRK1 (Q38997 19-271 limits assumed): as the sequence (Q38997 19-271 K63A/R65A/R66A/K69A/L73A limits assumed) above, with A45K, A47R, A48R, A51K, A55L counted along it
smiles,measurement,setting,value
"Nc1ncnc2c1ncn2[C@@H]1O[C@H](COP(=O)(O)OP(=O)(O)OP(=O)(O)O)[C@@H](O)[C@H]1O [ATP, adenosine triphosphate]","Kd for ATP, mutant 3 compared with WT KIN10",[1],no change
"O=P(O)(O)OC[C@H]1O[C@H](O[C@H]2O[C@H](CO)[C@@H](O)[C@H](O)[C@H]2O)[C@H](O)[C@@H](O)[C@@H]1O [T6P, trehalose 6-phosphate]",Kd,[2],34 ± 5 µM
same,Kd by MST,"[2]; KIN10 mutant 2, Table 1 series",no significant difference
same,reduction of affinity of GRIK1 for KIN10 on T6P binding,[3],threefold
same,Kd,[4],47 ± 7 µM
same,increase of Kd versus WT,"[4]; span over the three single mutants K63A, R66A and R141A, versus WT",1.9- to 2.5 fold
same,Kd,[5],165 ± 21 µM
same,reduction of affinity of T6P binding versus WT KIN10,[5]; mutant 3 versus WT,fivefold
same,activation of mutant 1 by GRIK1 in the presence of T6P,[6],reduced
same,Kd,[7],28 ± 4 µM
same,inhibition of the plant α-catalytic subunit of SnRK1,[8],specifically inhibited
same,IC50,[9],40 µM
same,change of basal activity of WT KIN10 on addition of T6P,"[9]; 1 mM T6P, 50 nM KIN10, no GRIK1",doubling
same,Kd,"[10]; Kds determined by MST, KIN10 K63A-R66A-R141A, Table 2 series",143 µM
same,increase in Kd versus WT,[10]; triple mutant K63A-R66A-R141A versus WT,sevenfold
same,activation of mutant 2 by GRIK1 in the presence of T6P,[11],reduced
same,Kd,[12],52 ± 7 µM
same,Kd,[13],26 ± 6 µM
same,Kd by MST,"[13]; KIN10 mutant 1, Table 1 series",no significant difference
same,reduction of mutant 3 activation by GRIK1 in the presence of T6P,[14],no reduction
same,Kd,[15],40 ± 5 µM
